# Active and inactive are the calls of the source. The calls are words filed in the database; no cut-off is given here.
# Experiments:
# A549 [1] = assay: Antitumor activity in human A549 cells cultured as 3D spheroids assessed as fold decrease in spheroid volume at 5 uM measured up to 15 days by inverted microscopic analysis; type: functional; settings: time <= 15 day
# In short: (§1)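 Spheroids formed from 2000 cells/well in ultra-low attachment U-bottom wells over 3 days, then given a single dose on day 3. Half the media was replenished every 3 days. Transmitted-light images were taken through day 15, and spheroid volume was computed from images and expressed as fold-difference. Mean ± SD, n = 8; unpaired t-test.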
# A549 [2] = assay: Inhibition of gankyrin-proteasome protein-protein interaction in human A549 cells assessed as increase in phosphorylated p53 level at serine 15 residue at 0.04 to 0.33 uM measured after 48 hrs by Western blotting analysis; type: cell-based; settings: dose 0.04-0.33 µM
# In short: (§2)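 Cells in 10 cm dishes treated with varying concentrations (0.5% DMSO final) or DMSO only for 48 h. Lysed in RIPA with protease/phosphatase inhibitors on ice for 60 min. 15 μg protein resolved under reducing conditions, transferred to PVDF, and probed for p53, phospho-p53 S6/S15, Rb, gankyrin and cyclophilin. Detection by HRP-secondary ECL.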
# [3] = Metabolic stability in human liver microsomes assessed as compound remaining preincubated for 10 mins followed by NADPH addition measured after 60 mins by HPLC analysis; type: ADME, Microsome; settings: read-out: Stability
# A549 [4] = assay: Inhibition of gankyrin-proteasome protein-protein interaction in human A549 cells assessed as increase in phosphorylated p53 level at serine 6 residue at 0.12 to 1 uM measured after 48 hrs by Western blotting analysis; type: cell-based; settings: dose 0.12-1 µM; in short: as §2
# [5] = molecular target: T1, 26S proteasome non-ATPase regulatory subunit 10 (Homo sapiens) (UniProt O75832); assay: Binding affinity to gankyrin (unknown origin) assessed as change in melting temperature at 300 uM by SYPRO orange staining based thermal shift assay
# T1 sequence (whole entry): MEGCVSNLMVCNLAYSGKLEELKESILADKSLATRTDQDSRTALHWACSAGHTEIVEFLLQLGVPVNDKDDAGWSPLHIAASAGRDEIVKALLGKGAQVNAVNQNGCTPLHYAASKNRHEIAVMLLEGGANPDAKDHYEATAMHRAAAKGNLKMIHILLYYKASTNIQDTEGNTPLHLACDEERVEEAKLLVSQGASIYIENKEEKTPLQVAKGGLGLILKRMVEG
# MDA-MB-231 = assay: Antiproliferative activity against human MDA-MB-231 cells assessed as cell growth inhibition measured after 72 hrs by MTT assay; type: functional, cell-based; settings: MDA-MB-231, 72 h
# In short: (§3)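 Cells seeded at 2.5 × 10^4 cells/well, allowed 24 h before dosing, then exposed to increasing concentrations (0.5% DMSO final) for 72 h at 37 °C, 5% CO2. MTT added at 1 mg/mL final in complete media for 2 h, formazan dissolved in DMSO, absorbance read at 570 nm. 6–8 repeats per treatment; IC50 from concentration–response fit.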
# A549 [6] = assay: Antitumor activity against human A549 cells tumor spheroids assessed as increase in dead cells by measuring red fluorescence intensity measured at 15 days by EthD-III staining based fluorescence microscopic analysis; type: functional, cell-based; settings: dose 0.15-5 µM, time 15.0 day, DDE = dose-dependent effect
# In short: (§4)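 Live/dead staining of 3D spheroids at day 15 after single-dose treatment: media replaced by kit reagent with calcein AM (live, green) and EthD-III (dead, red), 30 min in dark at room temperature, imaged at 4X by fluorescence microscopy. Mean ± SD, n = 4; unpaired Student's t-test.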
# A549 [7] = assay: Inhibition of gankyrin-proteasome protein-protein interaction in human A549 cells assessed as increase in phosphorylated p53 level at serine 6 residue at 0.04 to 0.33 uM measured after 48 hrs by Western blotting analysis; type: cell-based; settings: dose 0.04-0.33 µM; in short: as §2
# A549 [8] = assay: Antitumor activity against human A549 cells tumor spheroids assessed as decrease in live cells by measuring green fluorescence intensity measured at 15 days by calcein AM staining based fluorescence microscopic analysis; type: functional, cell-based; settings: dose 0.15-5 µM, time 15.0 day, DDE = dose-dependent effect; in short: as §4
# A549 [9] = assay: Antitumor activity in human A549 cells cultured as 3D spheroids assessed as fold decrease in spheroid volume at 2.5 uM measured up to 15 days by inverted microscopic analysis; type: functional; settings: time <= 15 day; in short: as §1
# [10] = Cytotoxicity against HEK293 cells assessed as cell growth inhibition measured after 72 hrs by MTT assay; type: toxicity, cell-based; settings: human; in short: as §3
# [11] = molecular target: T1, 26S proteasome non-ATPase regulatory subunit 10 (Homo sapiens); assay: Binding affinity to gankyrin (unknown origin) expressed in Escherichia coli BL21 (DE3) expression system assessed as formation of white precipitation of the compound at 1.5 uM
# A549 [12] = assay: Antiproliferative activity against human A549 cells assessed as cell growth inhibition measured after 72 hrs by MTT assay; type: functional, cell-based; settings: A549, 72 h; in short: as §3
# A549 [13] = assay: Inhibition of gankyrin-proteasome protein-protein interaction in human A549 cells assessed as increase in phosphorylated p53 level at serine 6 residue at 0.60 to 5 uM measured after 48 hrs by Western blotting analysis; type: cell-based; settings: dose 0.6-5 µM; in short: as §2
# A549 [14] = assay: Inhibition of gankyrin-proteasome protein-protein interaction in human A549 cells assessed as increase in phosphorylated p53 level at serine 15 residue at 0.12 to 1 uM measured after 48 hrs by Western blotting analysis; type: cell-based; settings: dose 0.12-1 µM; in short: as §2
# [15] = molecular target: T1, 26S proteasome non-ATPase regulatory subunit 10 (Homo sapiens); assay: Binding affinity to gankyrin (unknown origin) expressed in Escherichia coli BL21 (DE3) expression system assessed as decrease in thermal denaturation at 1.5 uM measured at 5 to 90 degreeC by circular dichroism spectropolarimeter analysis
# In short: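 Recombinant His-tagged gankyrin expressed in E. coli BL21(DE3) Codon+RIL (IPTG 1 mM, 25 °C, ~5 h) and purified by Ni2+-IMAC. Thermal denaturation followed by CD at 217 nm over 5–90 °C with compound at 1.5 μM.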
# A549 [16] = assay: Antitumor activity in human A549 cells cultured as 3D spheroids assessed as fold decrease in spheroid volume at 0.5 uM measured up to 15 days by inverted microscopic analysis; type: functional; settings: time <= 15 day; in short: as §1
# A549 [17] = assay: Inhibition of colony formation in human A549 cells at 0.5 uM incubated for 48 hrs followed by replacement of fresh media every alternative day measured after 7 days by crystal violet staining based clonogenic assay relative to control; values are per cent of control; settings: A549, 48 h
# A549 [18] = assay: Inhibition of gankyrin-proteasome protein-protein interaction in human A549 cells assessed as increase in p53 level at 0.12 to 1 uM measured after 48 hrs by Western blotting analysis; type: cell-based; settings: dose 0.12-1 µM; in short: as §2
# A549 [19] = assay: Antitumor activity in human A549 cells cultured as 3D spheroids assessed as fold decrease in spheroid volume at 1 uM measured up to 15 days by inverted microscopic analysis; type: functional; settings: time <= 15 day; in short: as §1
# A549 [20] = assay: Colony formation in human A549 cells at 1 uM incubated for 48 hrs followed by replacement of fresh media every alternative day measured after 7 days by crystal violet staining based clonogenic assay relative to control; settings: A549, 48 h
# A549 [21] = assay: Inhibition of gankyrin-proteasome protein-protein interaction in human A549 cells assessed as increase in Rb level at 0.12 to 1 uM measured after 48 hrs by Western blotting analysis; type: cell-based; settings: dose 0.12-1 µM; in short: as §2
# A549 [22] = assay: Antitumor activity in human A549 cells cultured as 3D spheroids assessed as fold decrease in spheroid volume at 0.30 uM measured up to 15 days by inverted microscopic analysis; type: functional; settings: dose 0.3 µM; time <= 15 day; in short: as §1
# A549 [23] = assay: Induction of cell cycle arrest in human A549 cells assessed as decrease in cell accumulation at G2/M phase at 0.3 uM measured after 72 hrs by propidium iodide staining based flow cytometry analysis; type: functional
# In short: (§5)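 Cells in 10 cm dishes treated for 72 h (0.1% DMSO final; DMSO-only control). Harvested in cold PBS, fixed in 70% ethanol at −20 °C overnight, stained with PI for 40 min at 37 °C, then analysed by flow/imaging cytometry for G0/G1, S and G2/M fractions. Mean ± SD, n = 3.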
# A549 [24] = assay: Inhibition of colony formation in human A549 cells at 0.3 uM incubated for 48 hrs followed by replacement of fresh media every alternative day measured after 7 days by crystal violet staining based clonogenic assay relative to control; values are per cent of control; settings: A549, 48 h
# A549 [25] = assay: Induction of cell cycle arrest in human A549 cells assessed as increase in cell accumulation at G0/G1 phase at 0.3 uM measured after 72 hrs by propidium iodide staining based flow cytometry analysis; type: functional; in short: as §5
# [26] = molecular target: T1, 26S proteasome non-ATPase regulatory subunit 10 (Homo sapiens); assay: Binding affinity to gankyrin in human A549 cells assessed as decrease in thermal stability at 0.3 uM incubated for 48 hrs followed by heat treatment at 50 to 65 degreeC by CETSA; type: cell-based
# In short: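 CETSA: cells treated with compound for 48 h, then heated across a temperature range. Soluble gankyrin was detected by western blot and melt curves were constructed. Mean ± SD, n = 3.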
# A549 [27] = assay: Antitumor activity in human A549 cells cultured as 3D spheroids assessed as fold decrease in spheroid volume at 0.15 uM measured up to 15 days by inverted microscopic analysis; type: functional; settings: time <= 15 day; in short: as §1
# A549 [28] = assay: Induction of cell cycle arrest in human A549 cells assessed as decrease in cell accumulation at S phase at 0.3 uM measured after 72 hrs by propidium iodide staining based flow cytometry analysis; type: functional; in short: as §5
SMILES,Activity (A549 [2]),remaining at 1 h [3],Activity (A549 [4]),Activity [5],IC50 (MDA-MB-231),Activity (A549 [6]),Activity (A549 [7]),Activity (A549 [8]),IC50 at 72 h [10],Activity [11],IC50 (A549 [12]),Activity (A549 [13]),Activity (A549 [14]),Activity [15],also measured
Cc1ccc(NC(=S)CCCn2cc(-c3ccc(C(F)(F)F)cc3)nn2)cc1,Active,73%,Active,Active,83.2 µM,Dde,Active,Dde,> 100 µM,Active,5500 nM,Active,Active,Active,fold change (FC) (A549 [1]): 3.5; fold change (FC) (A549 [9]): 3.3
FC(F)(F)c1ccc(-c2cn(CCCC(=S)Nc3ccc(-c4ccccc4)cc3)nn2)cc1,–,80%,Active,Active,> 100 µM,Dde,Active,Dde,> 100 µM,Active,1000 nM,Active,–,Active,"fold change (FC) (A549 [16]): 3.8; growth, % of control at 0.5 µM (A549 [17]): 83.8%; Activity (A549 [18]): Active; fold change (FC) (A549 [19]): 4; growth, % of control at 1 µM (A549 [20]): 61.4%; Activity (A549 [21]): Active"
COC(=O)c1ccc(-c2cn(CCCC(=O)Nc3ccc(-c4ccccc4)cc3)nn2)cc1,Active,87%,Active,Active,> 100 µM,Dde,Active,Dde,> 100 µM,–,330 nM,Active,Active,Active,"fold change (FC) (A549 [22]): 2.4; Activity (A549 [23]): Active; growth, % of control at 0.3 µM (A549 [24]): 44.6%; Activity (A549 [25]): Active; Activity [26]: Active; fold change (FC) (A549 [27]): 3.6; Activity (A549 [28]): Active"

# Source: ChEMBL document CHEMBL5120910, “Small-Molecule Gankyrin Inhibition as a Therapeutic Strategy for Breast and Lung Cancer” (J Med Chem, 2022)
